Data as given in PMC7583042 (Free radical biology & medicine, 2019).
Values joined by “and” are separate entries in the source; they are usually repeats but may differ in a detail not shown here. Identical values can stand only once. “Also recorded” adds a separate entry of the source. Like-named read-outs stand apart in the source and are kept apart here.

How the values were obtained:
SmTGR WT [1] = target: T1, SmTGR WT (Schistosoma mansoni, UniProt Q962Y6); assay: biochemical; type: biochemical
human GR = target: T2, human GR (Homo sapiens, UniProt P00390); assay: biochemical; type: biochemical; conditions: for Apparent IC50 Human GR: 15 min preincubation with NADPH; for inhibition of Human GR @ 2 mM: 2 mM compound
T2 sequence (P00390 1-479 isoform P00390-2): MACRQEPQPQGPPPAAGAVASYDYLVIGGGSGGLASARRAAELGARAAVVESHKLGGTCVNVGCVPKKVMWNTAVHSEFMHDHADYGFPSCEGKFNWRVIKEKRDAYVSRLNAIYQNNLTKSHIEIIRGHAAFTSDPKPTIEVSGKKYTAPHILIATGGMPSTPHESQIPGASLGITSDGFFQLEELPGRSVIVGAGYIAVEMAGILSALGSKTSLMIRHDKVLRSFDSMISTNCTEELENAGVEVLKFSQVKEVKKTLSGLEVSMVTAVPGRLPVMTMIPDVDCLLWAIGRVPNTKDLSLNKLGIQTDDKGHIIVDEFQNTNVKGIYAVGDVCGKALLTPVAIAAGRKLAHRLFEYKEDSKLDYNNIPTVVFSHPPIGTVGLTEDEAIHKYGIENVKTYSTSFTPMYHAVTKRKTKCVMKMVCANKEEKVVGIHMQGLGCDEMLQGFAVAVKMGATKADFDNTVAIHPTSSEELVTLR

Rat TrxR = conditions: ref bioassay AID 588453, cited from earlier work; for IC50: read-out: Apparent IC50 Rat TrxR
[2] = pKa of the amine named in the cell; source not stated; cited from earlier work
Adult S. mansoni = assay: Ex vivo cultured adult worm survival; type: cell-based, Schistosoma mansoni; conditions: ex vivo culture
Outline: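 Adult worms were isolated from infected mice and held 24 h in RPMI with 10% fetal calf serum, 10 mM glutamine and 1× penicillin/streptomycin. Test compound was then added to the medium at 10 or 50 μM. Worms were observed daily and scored dead when no movement was seen after several minutes' observation. Percentage dead is reported at 144 h.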

[3] = system: human glutathione S-transferase Ω−1 (GSTO1); conditions: ref bioassay AID 66188991; cited from earlier work
Larval S. mansoni = assay: Ex vivo cultured larval worm survival; type: cell-based, Schistosoma mansoni; conditions: ex vivo culture
Outline: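 Schistosomula were made by mechanical transformation of cercariae shed from infected Biomphalaria glabrata, then isolated on a Percoll gradient. They were cultured 24 h in M-199 with 10% fetal calf serum before test compound was added at 10 μM. Daily observation scored larvae dead when motionless for several minutes. Percentage dead is reported at 120 h.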

SmTGR-E330A/D334A [4] = target: T3, SmTGR-E330A/D334A (Schistosoma mansoni, UniProt Q962Y6, D334A/E330A); assay: SmTGR-E330A/D334A mutant inhibition, DTNB assay; type: biochemical
SmTGR-U597C [5] = target: SmTGR-U597C (Schistosoma mansoni, UniProt Q962Y6); assay: biochemical
SmTGR-U597C [6] = assay: biochemical; conditions: 15 min
SmTGR WT [7] = target: SmTGR WT (Schistosoma mansoni, UniProt Q962Y6, X597U); type: biochemical; conditions: global fitting of time dependent inactivation
SmTGR WT [8] = type: biochemical, Schistosoma mansoni
SmTGR-E330A/D334A [9] = target: T3, SmTGR-E330A/D334A; assay: Time dependent inactivation of SmTGR-E330A/D334A; type: biochemical; conditions: global fitting of time dependent inactivation
SmTGR WT [10] = target: T1, SmTGR WT; assay: NADPH oxidase activity of inhibited enzyme; type: biochemical; conditions: 50 μM inhibitor, 30 min, pyrogallol red
[11] = oQM-thiol adduct formation with Cys and GSH followed by RP-HPLC/MS; type: physicochemical; conditions: pH 7.4, ambient temperature
Outline: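 Test compound (1 mM) was incubated alone or with 1 mM Cys and GSH in 5 mM sodium phosphate, pH 7.4 (also pH 8.3), at ambient temperature. Aliquots were injected at time intervals onto C18 RP-HPLC, eluting with a 0–100% acetonitrile gradient in 0.1% formic acid. Peaks were identified by ESI-MS and CID MS/MS (−4.0 kV, m/z 125–2,000, 260 °C capillary).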

[12] = read-out: Apparent IC50 TGR, 15 min preincubation, NADPH present
[13] = read-out: IC50 (Table 2), SmTGR value repeated in Table 2

Compound | IC50 (SmTGR WT [1]; [12]) [µM] | Apparent IC50 Human GR (human GR) | Apparent IC50 Rat TrxR (Rat TrxR) | pka of the leaving group upon oQM formation [2] | Adult S. mansoni (144 h) 50 μM, worms dead (Adult S. mansoni) [% dead] | Apparent IC50 GSTO1 [3] | IC50 (Rat TrxR) | Adult S. mansoni (144 h) 10 μM, worms dead (Adult S. mansoni) [% dead] | further results
Oc1ccc2ccccc2c1CN1CCCCC1 [Compound 7] | 57.6 ± 4.57 | inactive | inactive | 11.2 (piperidine) | – | – | – | – | –
Oc1ccc2ccccc2c1CN1CCCC1 [Compound 6] | 28.8 ± 5.37 | inactive | inactive | 11.2 (pyrolidine) | 0 | inactive | – | – | –
CCOC(=O)N1CCN(Cc2c(O)ccc3ccccc23)CC1 [Compound 2] | 0.65 ± 0.12 | – | – | – | 5 | inactive | 12.6 µM | – | IC50 (SmTGR WT [1]; [13]): 0.65 ± 0.12 µM; inhibition of Human GR @ 2 mM (human GR): 35% inhibition @ 2 mM
CN(Cc1ccccc1)Cc1c(O)ccc2ccccc12 [Compound 3] | 0.84 ± 0.03 | – | inactive | – | 24 | inactive | – | 0 | IC50 (SmTGR WT [1]; [13]): 0.84 ± 0.03 µM; inhibition of Human GR @ 2 mM (human GR): 20% inhibition @ 2 mM; Larval S. mansoni (120 h) 10 μM, worms dead (Larval S. mansoni): 19% dead
CN(C)Cc1c(O)ccc2ccccc12 [Compound 4, 1-[(Dimethylamino)methyl]-2-naphthol] | – | – | – | 11 (dimethylamine) | – | not detected; also recorded: inactive | 31 µM and 31.6 µM | 0 | IC50 (SmTGR WT [1]): 11.2 ± 1.9 µM; inhibition of SmTGR WT at pH 6.4 (SmTGR WT [1]; pH 6.4, data not shown): low micromolar range; IC50 (human GR): 1830 µM; IC50 (SmTGR-E330A/D334A [4]): 44 ± 4.9 µM; fold higher inhibitor concentration needed for E330A/D334A than for WT (SmTGR-E330A/D334A [4]; same degree of inhibition): 4 fold; IC50 (SmTGR-U597C [5]): 2000 µM; fold higher apparent IC50 for SmTGR-U597C than for WT (SmTGR-U597C [6]): 200 fold; second order rate constant for inhibition of SmTGR WT (SmTGR WT [7]): 45.8 M⁻¹ s⁻¹; difference in inhibition rate between WT and E330A/D334A (SmTGR WT [8]; compound at 2 μM): about 360 fold; WT inhibited faster than E330A/D334A (SmTGR WT [8]; compound at 20 μM): 3 times; second order rate constant for inhibition of SmTGR E330/D334 (SmTGR-E330A/D334A [9]): 14.7 M⁻¹ s⁻¹; induction of NADPH oxidase activity in the inhibited WT enzyme (SmTGR WT [10]): able to induce; time to generate comparable amounts of oQM-thiol adduct [11]: 24 h
Oc1ccc2ccccc2c1CN1CC=C(c2ccccc2)CC1 [Compound 5] | 11.9 ± 3.57 | inactive | inactive | – | – | inactive | – | – | –
Oc1ccc2ccccc2c1CN1CCOCC1 [Compound 1, 1-(Morpholin-4-ylmethyl)-2-naphthol] | – | – | – | 8.3 (morpholine) | 13 | not detected; also recorded: inactive | 10 µM | 8 | IC50 (SmTGR WT [1]): 0.61 ± 0.09 µM; IC50 (human GR): 71 ± 11.7 µM; IC50 (SmTGR-U597C [5]): 100 µM; fold higher apparent IC50 for SmTGR-U597C than for WT (SmTGR-U597C [6]): 200 fold; second order rate constant for inhibition of SmTGR WT (SmTGR WT [7]): 1830 M⁻¹ s⁻¹; second order rate constant for inhibition of SmTGR E330/D334 (SmTGR-E330A/D334A [9]): 1300 M⁻¹ s⁻¹; time to generate comparable amounts of oQM-thiol adduct [11]: 1 h
